Test results: ChEMBL document CHEMBL2034924, “Optimization of a Potent, Orally Active S1P1 Agonist Containing a Quinolinone Core” (ACS Med Chem Lett, 2012)
pEC50: −log10 of the molar value. Values after ≈ are worked out from the molar mass of the structure shown.

Key:
[1] = molecular target: T1, Sphingosine 1-phosphate receptor 3 (Homo sapiens, UniProt Q99500); assay: Agonist activity at human S1P3 receptor expressed in CHO cells coexpressing Gq/i5 G-protein assessed as Ca2+ mobilization after 60 to 90 mins by FLIPR assay; format: functional, cell-based
T1 sequence (Q99500 whole entry): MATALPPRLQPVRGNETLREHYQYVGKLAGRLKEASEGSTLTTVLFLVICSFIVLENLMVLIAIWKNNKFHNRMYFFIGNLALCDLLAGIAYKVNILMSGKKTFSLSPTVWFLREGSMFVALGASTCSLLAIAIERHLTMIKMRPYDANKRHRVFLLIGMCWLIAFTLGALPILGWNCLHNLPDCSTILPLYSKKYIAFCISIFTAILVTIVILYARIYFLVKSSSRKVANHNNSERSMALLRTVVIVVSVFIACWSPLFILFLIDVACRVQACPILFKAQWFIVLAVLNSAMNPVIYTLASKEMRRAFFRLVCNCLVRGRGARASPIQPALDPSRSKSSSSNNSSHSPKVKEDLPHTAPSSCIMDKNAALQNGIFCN
How it was run: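 Ca2+ mobilization in CHO-K1 cells transfected with hS1P3/Gq/i5. EC50 is the molar concentration giving a half-maximal response.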

[2] = Solubility of the compound in simulated intestinal fluid at pH 6.8 after 2 to 3 days by HPLC analysis; format: physicochemical
[3] = Plasma protein binding in rat; format: ADME, cell-free; conditions: read-out: PPB (converted)
[4] = Intrinsic clearance in rat liver microsomes at 1 uM after 30 mins; format: ADME, Microsome; conditions: read-out: CLH
Rattus norvegicus [5] = assay: Lymphopenic activity in Lewis rat assessed as reduction in peripheral blood lymphocyte counts at 1 mg/kg, po measured 24 hrs post dosing relative to control; format: functional; design: scale not given: the % may be the effect or the level left
How it was run: (§1)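 Female Lewis rats (N = 5/group) received a single oral dose of 1 mg/kg in 20% captisol, 1% HPMC, 1% pluronic F68, pH 2.1 with MSA. Peripheral lymphocyte count is given as percent-of-control reduction versus vehicle at 24 h. Total plasma drug concentration was measured at 24 h. Statistics used ANOVA/Dunnett versus vehicle.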

[6] = molecular target: T1, Sphingosine 1-phosphate receptor 3; assay: Agonist activity at human S1P3 receptor expressed in CHO cells coexpressing Gq/i5 G-protein assessed as Ca2+ mobilization at 25 uM after 60 to 90 mins by FLIPR assay; format: functional, cell-based
[7] = molecular target: T2, Sphingosine 1-phosphate receptor 1 (Homo sapiens, UniProt P21453); assay: Agonist activity at human S1P1 receptor expressed in human U2OS cells co-expressing eGFP assessed as receptor internalization after 1 hr; format: functional, cell-based
T2 sequence (P21453 whole entry, the tested form may be a part): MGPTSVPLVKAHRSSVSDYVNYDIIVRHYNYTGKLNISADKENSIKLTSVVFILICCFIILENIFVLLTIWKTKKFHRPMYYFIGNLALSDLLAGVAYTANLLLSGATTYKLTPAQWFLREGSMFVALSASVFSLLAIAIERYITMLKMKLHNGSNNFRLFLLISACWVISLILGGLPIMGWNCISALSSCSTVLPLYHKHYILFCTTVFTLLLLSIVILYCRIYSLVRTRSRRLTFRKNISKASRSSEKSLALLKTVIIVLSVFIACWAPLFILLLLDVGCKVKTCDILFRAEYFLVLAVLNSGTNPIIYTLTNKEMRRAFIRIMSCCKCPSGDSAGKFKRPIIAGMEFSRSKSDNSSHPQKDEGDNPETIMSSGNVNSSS
How it was run: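 U2OS cells expressing an hS1P1-GFP fusion protein; the read-out was receptor internalization. EC50 is the molar concentration giving a half-maximal response.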

[8] = molecular target: T2, Sphingosine 1-phosphate receptor 1; assay: Agonist activity at human S1P1 receptor expressed in human U2OS cells co-expressing eGFP assessed as receptor internalization after 1 hr relative to 1-(4-(6-benzylbenzofuran-2-yl)-3-fluorobenzyl)azetidine-3-carboxylic acid; format: functional, cell-based
[9] = Apparent permeability of the compound across pig LLC-PK1 cells; format: ADME, cell-based, Sus scrofa
How it was run: (§2)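 Parental porcine proximal tubule LLC-PK1 cell line. Apparent permeability was measured, and the efflux ratio was derived from it.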

[10] = Efflux ratio of permeability in pig LLC-PK1 cells; format: ADME, cell-based, Sus scrofa; how it was run: as §2
[11] = Plasma concentration in Lewis rat at 1 mg/kg, po measured 24 hrs post dosing; format: ADME, organism-based; design: dose 1 mg/kg, route oral; conditions: Lewis, plasma; how it was run: as §1
[12] = molecular target: T1, Sphingosine 1-phosphate receptor 3; assay: Agonist activity at human S1P3 receptor expressed in CHO cells coexpressing Gq/i5 G-protein assessed as Ca2+ mobilization after 60 to 90 mins by FLIPR assay relative to 0.2 uM S1P
Rattus norvegicus [13] = assay: Lymphopenic activity in Lewis rat assessed as reduction in peripheral blood lymphocyte counts at 3 mg/kg, po measured 24 hrs post dosing relative to control; format: functional; design: scale not given: the % may be the effect or the level left
How it was run: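 Female Lewis rats (N = 3/group) received a single oral dose in 20% captisol/1% HPMC/1% pluronic F68, pH 2, with MSA. Blood lymphocyte counts and plasma concentration were measured at 24 h, reported as mean ± SE. Comparison was versus vehicle by ANOVA/Dunnett, P < 0.05.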

[14] = Clearance in C57BL/6 mouse at 1 mg/kg, iv and 3 mg/kg, po; format: ADME, organism-based; conditions: in vivo
How it was run: (§3)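 Female C57BL/6 mice. IV dosing used 40% hydroxypropyl β-cyclodextrin/60% water. Oral dosing used 1% HPMC/1% pluronic F68/20% HPBCD/78% water with MSA, pH 2.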

[15] = Volume of distribution at steady state in C57BL/6 mouse at 1 mg/kg, iv; format: ADME, organism-based; design: dose 1 mg/kg, route intravenous; conditions: in vivo, read-out: Vdss; how it was run: as §3
[16] = Mean residence time in C57BL/6 mouse at 1 mg/kg, iv; format: ADME, organism-based; design: dose 1 mg/kg, route intravenous; conditions: in vivo; how it was run: as §3
[17] = AUC (0 to infinity) in C57BL/6 mouse at 3 mg/kg, po; format: ADME, organism-based; design: time infinity, dose 3 mg/kg, route oral; conditions: plasma; how it was run: as §3
[18] = Oral bioavailability in C57BL/6 mouse at 3 mg/kg; format: ADME, organism-based; conditions: in vivo; how it was run: as §3
[19] = Clearance in Sprague-Dawley rat at 1 mg/kg, iv and 2 mg/kg, po; format: ADME, organism-based; conditions: in vivo
How it was run: (§4)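 Male Sprague-Dawley rats. IV doses were given in DMSO. Oral doses were given in 20% Captisol/1% Tween 80, pH 2, with MSA. Plasma was collected up to 48 h after dosing.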

[20] = Volume of distribution at steady state in Sprague-Dawley rat at 1 mg/kg, iv; format: ADME, organism-based; design: dose 1 mg/kg, route intravenous; conditions: in vivo, read-out: Vdss; how it was run: as §4
[21] = Mean residence time in Sprague-Dawley rat at 1 mg/kg, iv; format: ADME, organism-based; design: dose 1 mg/kg, route intravenous; conditions: in vivo; how it was run: as §4
[22] = AUC (0 to infinity) in Sprague-Dawley rat at 2 mg/kg, po; format: ADME, organism-based; design: time infinity, dose 2 mg/kg, route oral; conditions: plasma; how it was run: as §4
[23] = Oral bioavailability in Sprague-Dawley rat at 2 mg/kg; format: ADME, organism-based; conditions: in vivo; how it was run: as §4
[24] = AUC (0 to infinity) in Sprague-Dawley rat at 100 mg/kg, po; format: ADME, organism-based; design: time infinity, dose 100 mg/kg, route oral; conditions: plasma; how it was run: as §4
[25] = Oral bioavailability in Sprague-Dawley rat at 100 mg/kg; format: ADME, organism-based; conditions: in vivo; how it was run: as §4
[26] = Clearance in nonhuman primates at 4 mg/kg, iv and 10 mg/kg, po; format: ADME, organism-based; conditions: in vivo
How it was run: (§5)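 Pharmacokinetics in male nonhuman primates. IV vehicle was 40% hydroxypropyl β-cyclodextrin/60% water with MSA, pH 3. Oral vehicle was 1% HPMC/1% pluronic F68/20% HPBCD/78% water with MSA, pH 2.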

[27] = Volume of distribution at steady state in nonhuman primates at 4 mg/kg, iv; format: ADME, organism-based; design: dose 4 mg/kg, route intravenous; conditions: in vivo, read-out: Vdss; how it was run: as §5
[28] = Mean residence time in nonhuman primates at 4 mg/kg, iv; format: ADME, organism-based; design: dose 4 mg/kg, route intravenous; conditions: in vivo; how it was run: as §5
[29] = AUC (0 to infinity) in nonhuman primates at 10 mg/kg, po; format: ADME, organism-based; design: dose 10 mg/kg, route oral, time infinity; conditions: plasma; how it was run: as §5
[30] = Oral bioavailability in nonhuman primates at 10 mg/kg; format: ADME, organism-based; conditions: in vivo; how it was run: as §5
[31] = Half life in Sprague-Dawley rat at 100 mg/kg, po; format: ADME, organism-based; design: dose 100 mg/kg, route oral; conditions: in vivo; how it was run: as §4
[32] = Half life in Sprague-Dawley rat at 1 to 2 mg/kg, iv and po; format: ADME, organism-based; design: dose 1-2 mg/kg, route oral; conditions: in vivo; how it was run: as §4
[33] = AUC (0 to 24 hrs) in rat at 3 mg/kg, po; format: ADME, organism-based; design: time < 24 hr, dose 3 mg/kg, route oral; conditions: plasma
Rattus norvegicus [34] = assay: AUC (0 to 24 hrs) in rat at 100 mg/kg, po; format: ADME, organism-based, Plasma; design: time < 24 hr, dose 100 mg/kg, route oral; conditions: in vivo

Row | SMILES | pEC50 [1] | solubility [2] [µg/mL] | fraction unbound [3] | microsomal CLint at 1 µM [4] [µL/min/mg] | Activity [6] [%] | pEC50 [7] | Efficacy [8] [%] | Papp [9] [×10⁻⁶ cm/s] | efflux ratio [10] | concentration at 24 h [11] [ng/mL] | Activity (Rattus norvegicus [5]) [%] | further results
1 | Cn1cc(C(=O)Nc2ccc(-c3ccccc3)c(C(F)(F)F)c2)c(=O)c2cnccc21 | < 4.60 | 5 (≈ 11.8 µM) | 0.083 | < 14 | < 10 | – | – | – | – | – | -64 | –
2 | Cn1cc(C(=O)Nc2ccc(-c3ccccc3)c(C(F)(F)F)c2)c(=O)c2cccc(C(=O)O)c21 | 5.96 | – | – | – | – | 5.70 | 103 | – | – | – | – | Efficacy [12]: 11%
3 | Cn1cc(C(=O)Nc2ccc(-c3ccccc3)c(C(F)(F)F)c2)c(=O)c2cccc(CCO)c21 | < 4.60 | – | – | – | < 10 | 6.41 | 106 | – | – | – | – | –
4 | COc1ccncc1C(=O)NC(=O)Nc1ccc(-c2ccccc2)c(C(F)(F)F)c1 | – | – | – | – | – | – | – | – | – | – | – | AUC(0-t) at 24 h [33]: 12 µM·h; AUC (Rattus norvegicus [34]): 73 µM·h

Continued, in another order:

Row | pEC50 [1] | solubility [2] [µg/mL] | fraction unbound [3] | microsomal CLint at 1 µM [4] [µL/min/mg] | Activity [6] [%] | pEC50 [7] | Efficacy [8] [%] | Papp [9] [×10⁻⁶ cm/s] | efflux ratio [10] | concentration at 24 h [11] [ng/mL] | SMILES | Activity (Rattus norvegicus [5]) [%] | further results
5 | < 4.60 | 27 (≈ 59.7 µM) | 0.076 | < 14 | < 10 | 7.74 | 125 | 2.8 | 1 | 65 | Cn1cc(C(=O)Nc2ccc(-c3ccccc3)c(C(F)(F)F)c2)c(=O)c2ccc(CO)cc21 | -44 | –
6 | – | – | – | – | – | – | 105 | – | – | – | Cn1cc(C(=O)Nc2ccc(-c3ccccc3)c(C(F)(F)F)c2)c(=O)c2ccccc21 | – | –
7 | < 4.60 | > 200 | 0.083 | < 14 | < 10 | 7.74 | 106 | 2.5 | 1 | 84 | Cn1cc(C(=O)Nc2ccc(-c3ccccc3)c(C(F)(F)F)c2)c(=O)c2cnc(CO)cc21 | -60 | Activity (Rattus norvegicus [13]): 88%; clearance [14]: 5.17 mL/min/kg; Vd [15]: 6 L/kg; MRT [16]: 20 h; AUC(0-inf) [17]: 16 µM·h; bioavailability [18]: 75%; clearance [19]: 5.17 mL/min/kg; Vd [20]: 5.8 L/kg; MRT [21]: 19 h; AUC(0-inf) [22]: 19 µM·h; bioavailability [23]: 132%; AUC(0-inf) [24]: 1630 µM·h; bioavailability [25]: > 93%; clearance [26]: 1.83 mL/min/kg; Vd [27]: 4.3 L/kg; MRT [28]: 40 h; AUC(0-inf) [29]: 141 µM·h; bioavailability [30]: 67%; half-life [31]: 57 h; half-life [32]: 13 h
8 | < 4.60 | – | – | – | < 10 | 6.15 | 46 | – | – | – | Cn1cc(C(=O)Nc2ccc(-c3ccccc3)c(C(F)(F)F)c2)c(=O)c2cc(CO)ccc21 | – | –
9 | < 4.60 | 6 (≈ 12.9 µM) | 0.073 | < 14 | < 10 | 8.10 | 118 | 2.2 | 1 | 27 | Cn1cc(C(=O)Nc2ccc(-c3ccccc3)c(C(F)(F)F)c2)c(=O)c2ccc(CCO)cc21 | -48 | –
